# Active and inactive are the calls of the source. The calls are words filed in the database; no cut-off is given here.
# How the values were obtained:
# A-375 [1] = experiment: Cytotoxicity in human A375 cells assessed as reduction in cell viability incubated for 48 hrs by MTT assay; assay type: functional, cell-based; conditions: Homo sapiens, A-375, 48 h; read-out: IC50
# Method in brief: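 MTT viability assay on A375 melanoma, A549 lung adenocarcinoma and WI-38 normal lung fibroblast cells after 24 and 48 h treatment. IC50 values are in µM, expressed as mean ± SD.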
# A-375 [2] = experiment: Cytotoxicity in human A375 cells assessed as reduction in cell viability at 0.001 to 100 uM incubated for 24 to 48 hrs by LDH assay; assay type: functional, cell-based
# Method in brief: (§1)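 LDH released into the culture medium after plasma membrane damage was quantified and expressed as percentage cytotoxicity.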
# A549 [3] = experiment: Cytotoxicity in human A549 cells assessed as reduction in cell viability at 0.001 to 100 uM incubated for 24 to 48 hrs by LDH assay; assay type: functional, cell-based; method in brief: as §1
# [4] = Antioxidant activity assessed as DPPH radical scavenging activity at 1 to 1000 ug/ml incubated for 30 mins by spectrophotometry; assay type: functional
# [5] = Antioxidant activity assessed as hydroxyl radical scavenging activity at 1 to 1000 ug/ml incubated for 1 hr; assay type: functional
# A549 [6] = experiment: Induction of intracellular ROS generation in human A549 cells at 1 uM by DCFDA dye based fluorescence assay relative to control; assay type: functional
# Method in brief: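 Intracellular ROS in A549 cells was measured with the DCFDA probe over 1-100 µM, with paclitaxel as positive control. Readout is fold change in fluorescence intensity relative to untreated control.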
# A549 [7] = experiment: Induction of morphological changes in human A549 cells assessed as change in shape of cells from spindle to spherical at 1 uM by atomic force microscopy; assay type: functional, cell-based
# A-375 [8] = experiment: Induction of morphological changes in human A375 cells assessed as change in shape of cells from spindle to spherical at 1 uM by atomic force microscopy; assay type: functional, cell-based
# A549 [9] = experiment: Induction of apoptosis in human A549 cells at 1 uM by acridine orange-ethidium bromide assay; assay type: functional, cell-based
# Method in brief: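 Cells were treated at 1 µM and then stained with acridine orange-ethidium bromide. Apoptosis was scored by fluorescence microscopy as a colour shift from green to yellow/red.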
# A-375 [10] = experiment: Induction of apoptosis in human A375 cells at 1 uM by APOP assay; assay type: functional, cell-based
# A549 [11] = experiment: Induction of apoptosis in human A549 cells assessed as early apoptotic cells level at 1 uM incubated for 24 hrs by FITC-Annexin V staining based assay (reference value: 0.01%); assay type: functional
# A549 [12] = experiment: Induction of apoptosis in human A549 cells assessed as late apoptotic cells level at 1 uM incubated for 24 hrs by FITC-Annexin V staining based assay (reference value: 0.02%); assay type: functional
# A549 [13] = experiment: Induction of apoptosis in human A549 cells assessed as necrosis cells level at 1 uM incubated for 24 hrs by FITC-Annexin V staining based assay (reference value: 0.3%); assay type: functional
# A-375 [14] = experiment: Induction of apoptosis in human A375 cells at 1 uM by TUNEL assay; assay type: functional, cell-based
# A549 [15] = experiment: Antimetastatic activity in human A549 cells assessed as inhibition of cell migration rate at 1 nM incubated up to 24 hrs by scratch wound healing assay; assay type: functional, cell-based
# Method in brief: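 Scratch wound healing assay. The cell-free zone was followed over time up to 24 h, with untreated control wells as reference. Closure was quantified as migration rate.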
# A549 [16] = experiment: Induction of cell cycle arrest in human A549 cells assessed as accumulation at G0/G1 phase at 10 nM by propodium iodide staining based flow cytometric analysis (reference value: 68%); assay type: functional
# Method in brief: (§2)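 DNA was stained with propidium iodide and analysed by flow cytometry. Histograms give the fraction of cells in G0/G1, S and G2/M phases.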
# A549 [17] = experiment: Induction of cell cycle arrest in human A549 cells assessed as accumulation at G2/M phase at 10 nM by propodium iodide staining based flow cytometric analysis (reference value: 7%); assay type: functional; method in brief: as §2
# A-375 [18] = experiment: Induction of cell cycle arrest in human A375 cells assessed as accumulation at G0/G1 phase at 10 nM by propodium iodide staining based flow cytometric analysis; assay type: functional; method in brief: as §2
# A-375 [19] = experiment: Induction of cell cycle arrest in human A375 cells assessed as accumulation at G2/M phase at 10 nM by propodium iodide staining based flow cytometric analysis; assay type: functional; method in brief: as §2
# A549 [20] = experiment: Inhibition of mitochondrial membrane potential in human A549 cells at 1 uM by TMRE staining based assay; assay type: functional, cell-based
# A-375 [21] = experiment: Inhibition of mitochondrial membrane potential in human A375 cells at 1 uM by TMRE staining based assay; assay type: functional, cell-based
# A549 [22] = experiment: Induction of apoptosis in human A549 cells assessed as increase in caspase-9 levels at 1 uM incubated for 12 hrs by spectrofluorometry; assay type: functional, cell-based
# A-375 [23] = experiment: Induction of apoptosis in human A375 cells assessed as increase in caspase-9 levels at 1 uM incubated for 12 hrs by spectrofluorometry; assay type: functional, cell-based
# A-375 [24] = experiment: Induction of apoptosis in human A375 cells assessed as increase in caspase-8 levels at 1 uM incubated for 12 hrs by spectrofluorometry; assay type: functional, cell-based
# A-375 [25] = experiment: Induction of apoptosis in human A375 cells assessed as increase in caspase-2 levels at 1 uM incubated for 12 hrs by spectrofluorometry; assay type: functional, cell-based
# A549 [26] = experiment: Induction of DNA damage in human A549 cells after 4 hrs by Raman spectral imaging analysis; assay type: functional, cell-based
# A549 [27] = experiment: Induction of apoptosis in human A549 cells assessed as cytochrome-c release after 6 to 8 hrs by Raman spectral imaging analysis; assay type: functional, cell-based
# A-375 [28] = experiment: Induction of apoptosis in human A375 cells assessed as cytochrome-c release after 6 to 8 hrs by Raman spectral imaging analysis; assay type: functional, cell-based
# A-375 [29] = experiment: Induction of DNA damage in human A375 cells by SERS spectral analysis; assay type: functional, cell-based
# A549 [30] = experiment: Induction of DNA damage in human A549 cells by SERS spectral analysis; assay type: functional, cell-based
# A-375 [31] = experiment: Induction of DNA fragmentation in human A375 cells after 3 hrs by chemometec-DNA fragmentation assay relative to control; assay type: functional, cell-based
# A549 [32] = experiment: Induction of GSH depletion in human A549 cells by fluorimetry; assay type: functional, cell-based
# A549 [33] = experiment: Induction of apoptosis related protein expression in human A549 cells assessed as increase in TNFalpha/beta expression at 20 uM incubated for 12 hrs by apoptosis antibody array; assay type: functional, cell-based
# A549 [34] = experiment: Induction of apoptosis related protein expression in human A549 cells assessed as increase in CD40L expression at 20 uM incubated for 12 hrs by apoptosis antibody array; assay type: functional, cell-based
# A549 [35] = experiment: Induction of apoptosis related protein expression in human A549 cells assessed as increase in HSP60 expression at 20 uM incubated for 12 hrs by apoptosis antibody array; assay type: functional, cell-based
# A549 [36] = experiment: Induction of apoptosis related protein expression in human A549 cells assessed as increase in Bim expression at 20 uM incubated for 12 hrs by apoptosis antibody array; assay type: functional, cell-based
# A549 [37] = experiment: Induction of apoptosis related protein expression in human A549 cells assessed as increase in Bad expression at 20 uM incubated for 12 hrs by apoptosis antibody array; assay type: functional, cell-based
# A549 [38] = experiment: Induction of apoptosis related protein expression in human A549 cells assessed as increase in Cyt-c expression at 20 uM incubated for 12 hrs by apoptosis antibody array; assay type: functional, cell-based
structure (smiles),measurement,setting,value
COc1cc(C2Oc3cc(-c4cc(=O)c5c(O)cc(O)cc5o4)ccc3OC2/C=C2\C(=O)ON=C2c2ccc(Cl)cc2)ccc1O (stereo not drawn),IC50,A-375 [1],940 nM
same,Activity,A-375 [2],Active
same,Activity,A549 [3],Active
same,Activity,[4],inactive
same,Activity,[5],Dose-dependent effect
same,fold change (FC),A549 [6],>3
same,Activity,A549 [7],Active
same,Activity,A-375 [8],Active
same,Activity,A549 [9],Active
same,Activity,A-375 [10],Active
same,Activity,A549 [11],9%
same,Activity,A549 [12],38%
same,Activity,A549 [13],13%
same,Activity,A-375 [14],Active
same,Activity,A549 [15],Active
same,Activity,A549 [16],31%
same,Activity,A549 [17],29%
same,Activity,A-375 [18],Active
same,Activity,A-375 [19],Active
same,inhibition,A549 [20],Active
same,inhibition,A-375 [21],Active
same,Activity,A549 [22],Active
same,Activity,A-375 [23],Active
same,Activity,A-375 [24],inactive
same,Activity,A-375 [25],Active
same,Activity,A549 [26],Active
same,Activity,A549 [27],Active
same,Activity,A-375 [28],Active
same,Activity,A-375 [29],Active
same,Activity,A549 [30],Active
same,Activity,A-375 [31],Active
same,Activity,A549 [32],Active
same,Activity,A549 [33],Active
same,Activity,A549 [34],Active
same,Activity,A549 [35],Active
same,Activity,A549 [36],Active
same,Activity,A549 [37],Active
same,Activity,A549 [38],inactive

# From ChEMBL document CHEMBL4334468, “Exploring Mitochondria-Mediated Intrinsic Apoptosis by New Phytochemical Entities: An Explicit Observation of Cytochrome c Dynamics on Lung and Melanoma Cancer Cells” (J Med Chem, 2019)
